Measured values taken from paper PMC9037101 (RSC Advances, 2021).

Assays:
[1] = Stability of the analytes in rat plasma QC samples; format: in vitro ADME; conditions: for Free-thaw stability: Measured concentration / Free-thaw stability: Accuracy: 3 free thaw cycles; for Free-thaw stability: Accuracy / Long-tern stability: Accuracy: relative error; for Long-tern stability: Accuracy / Long-tern stability: Measured concentration: −20 °C for 21 d; for Short-tern stability: Measured concentration: room temperature for 8 h
Summary of the method: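 Rat (SD male) plasma QC samples at low, medium and high levels, six replicates each. Storage conditions: 4 h at room temperature after preparation, 8 h at room temperature (short-term), 21 days at −20 °C (long-term), and three freeze (−20 °C)/thaw (room temperature) cycles over three consecutive days. Samples were methanol-precipitated with internal standard and measured by HPLC-MS/MS. Stability was reported as relative error.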

[2] = format: in vivo, Sprague-Dawley (SD) rats; conditions: for Cmax / Tmax / half-life / AUC(0-inf) / AUC(0-t): male, Sprague-Dawley, plasma, po, 15 mL kg^−1; for Cmax / Tmax / half-life / absorption into blood (in words) / AUC(0-inf) / AUC(0-t): rat; for absorption into blood (in words): oral administration of extract
[3] = double-peak phenomenon, rat plasma, oral extract

Row | Structure (SMILES) | Free-thaw stability: Measured concentration ([1]; high QC spiked concentration) [ng/mL] | Free-thaw stability: Measured concentration ([1]; low QC spiked concentration) [ng/mL] | Free-thaw stability: Measured concentration ([1]; medium QC spiked concentration) [ng/mL] | Free-thaw stability: Accuracy ([1]; high QC spiked concentration) [%] | Free-thaw stability: Accuracy ([1]; low QC spiked concentration) [%] | Free-thaw stability: Accuracy ([1]; medium QC spiked concentration) [%] | Long-tern stability: Accuracy ([1]; high QC spiked concentration) [%] | Long-tern stability: Accuracy ([1]; low QC spiked concentration) [%] | Long-tern stability: Accuracy ([1]; medium QC spiked concentration) [%] | Short-tern stability: Measured concentration ([1]; high QC spiked concentration) [ng/mL] | Short-tern stability: Measured concentration ([1]; low QC spiked concentration) [ng/mL] | Short-tern stability: Measured concentration ([1]; medium QC spiked concentration) [ng/mL] | Long-tern stability: Measured concentration ([1]; high QC spiked concentration) [ng/mL] | Long-tern stability: Measured concentration ([1]; low QC spiked concentration) [ng/mL] | Long-tern stability: Measured concentration ([1]; medium QC spiked concentration) [ng/mL] | Cmax [2] [ng/mL] | Tmax [2] [min] | half-life [2] [min] | absorption into blood (in words) [2] | AUC(0-inf) [2] [ng·h/mL] | further results
1 | C[C@@H]1O[C@@H](O[C@@H]2[C@@H](O)[C@H](OCCc3ccc(O)c(O)c3)O[C@H](CO)[C@H]2OC(=O)/C=C/c2ccc(O)c(O)c2)[C@H](O)[C@H](O)[C@H]1O [Acteoside, acteoside] | 2132.91 ± 11.91 | 2.1 ± 0.14 | 544.87 ± 4.54 | 5.21 | 3.45 | 4.92 | 6.94 | 1.97 | 4.16 | 2150.14 ± 11.92 | 2.11 ± 0.13 | 548.82 ± 2.92 | 2167.98 ± 18.52 | 2.07 ± 0.12 | 540.92 ± 9.44 | 650 ± 16.4 | 10 | 46.8 ± 0.35 | rapidly absorbed | – | –
2 | O=c1cc(-c2ccc(O)cc2)oc2cc(O)cc(O)c12 [Apigenin, apigenin] | 494.36 ± 4.99 | 7.34 ± 0.32 | 124.68 ± 6.33 | 5.51 | 3.67 | 6.63 | 3.51 | 7.06 | 6.48 | 490.89 ± 7.31 | 7.17 ± 1.91 | 123.78 ± 2.47 | 484.98 ± 5.09 | 7.58 ± 0.51 | 124.51 ± 4.02 | 146 ± 14.9 | 180 | 298.5 ± 0.16 | absorbed very slowly | – | time of first peak of the plasma concentration–time curve [2, 3]: 5 min; time of second peak of the plasma concentration–time curve [2, 3]: 180 min
3 | COc1ccc(-c2cc(=O)c3c(O)cc(O)cc3o2)cc1 [Acacetin, acacetin] | 108.48 ± 6.51 | 4.81 ± 0.22 | 26.99 ± 4.36 | 6.21 | 4.11 | 3.13 | 3.46 | 4.11 | 1.38 | 107.02 ± 3.38 | 4.69 ± 0.36 | 27.31 ± 5.34 | 105.68 ± 9.65 | 4.81 ± 0.27 | 26.53 ± 3.21 | 31.9 ± 17.6 | 10 | 96.87 ± 0.12 | rapidly absorbed | 17.7 | AUC(0-t) [2]: 15.3 ng·h/mL
4 | C[C@@H]1O[C@@H](OC[C@H]2O[C@@H](Oc3c(-c4ccc(O)c(O)c4)oc4cc(O)cc(O)c4c3=O)[C@H](O)[C@@H](O)[C@@H]2O)[C@H](O)[C@H](O)[C@H]1O [Rutin] | 437.7 ± 10.02 | 6.2 ± 1.88 | 110.30 ± 8.24 | 4.58 | 2.48 | 7.54 | 2.55 | 4.30 | 4.68 | 426.82 ± 18.15 | 6.36 ± 6.81 | 108.48 ± 7.41 | 429.20 ± 19.79 | 6.31 ± 5.88 | 107.37 ± 9.98 | 131 ± 18.3 | 5 | – | rapidly absorbed | – | AUC(0-t) [2]: 50.7 ng·h/mL; AUC0–∞ (mean ± SD) ([2]; rat plasma, single oral administration of extract 15 mL kg^−1, n = 6): 3039.62 ± 54.07 ng/L/h
5 | O=c1c(O)c(-c2ccc(O)c(O)c2)oc2cc(O)cc(O)c12 [Quercetin, quercetin] | 67.46 ± 2.42 | 2.78 ± 0.89 | 17.48 ± 1.19 | 4.62 | 5.30 | 6.72 | 6.02 | 3.03 | 5.43 | 66.98 ± 7.47 | 2.80 ± 1.62 | 17.12 ± 1.22 | 68.36 ± 3.68 | 2.72 ± 0.32 | 17.27 ± 2.69 | 20.1 ± 24.9 | 5 | 46.03 ± 0.09 | rapidly absorbed | 18.2 | AUC(0-t) [2]: 9.31 ng·h/mL
6 | O=c1cc(-c2ccc(O)c(O)c2)oc2cc(O)cc(O)c12 [Luteolin, luteolin] | 258.35 ± 4.86 | 6.60 ± 0.18 | 66.03 ± 2.64 | 4.35 | 4.43 | 6.21 | 5.43 | 6.01 | 8.32 | 260.55 ± 0.49 | 6.76 ± 0.18 | 64.88 ± 0.92 | 261.02 ± 4.65 | 6.7 ± 0.76 | 67.34 ± 3.63 | 77.4 ± 25.7 | 5 | 36.08 ± 0.24 | – | 35.4 | –
